Where two headings read alike, the source gives them in different places.
Experiments:
[1] = test system: PIK3CB protein; assay: PIK3CB protein level by western blot in U87MG cells; type: cell-based, human; conditions: 72-hr treatment, normalized with GAPDH
[2] = test system: orthotopic U87MG-Luc glioblastoma; assay: Survival monitoring assay; type: in vivo, nude mice; conditions: 3 nmol/20 g mixed with Gelofusine (4 mg/20 g) i.v. at 48-hr interval; for median survival time: n = 5
Procedure, shortened: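 Fifteen orthotopic U87MG-Luc nude mice were randomised into 3 groups (2 male, 3 female each). Each received saline, scrambled conjugate or test conjugate (3 nmol/20 g) i.v. every 48 hr, all mixed with Gelofusine (4 mg/20 g). Body weight was recorded daily and IVIS luminescence on days 0, 7 and 28. Mice were sacrificed at 40% loss of primary body weight.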

[3] = test system: orthotopic U87MG-Luc glioblastoma; assay: In vivo anti-tumor effects; set-up: species or system nude mice; conditions: 12 times over a 24-hr interval, after 12 days; for tumor growth (luminescence intensity) versus saline: 1 nmol/20 g i.v., n = 5 per group
Procedure, shortened: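 U87MG-Luc cells (3 × 10⁵ in 3 μL ice-cold PBS) were implanted stereotaxically into BALB/c nude mice (2 mm right of bregma, 3 mm deep). Dosing began once IVIS detected tumours. Twenty mice were randomised into 4 groups (2 male, 3 female each). Groups were saline, scrambled 1 nmol/20 g, or test 0.5 or 1 nmol/20 g, i.v. 12 times at 24-hr intervals. IVIS luminescence was read on days 0, 7 and 12, then excised brains were imaged.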

[4] = test system: orthotopic U87MG-Luc glioblastoma; assay: Immunofluorescence analysis of frozen brain sections; type: in vivo, nude mice; conditions: 1 nmol/20 g i.v., confocal
Procedure, shortened: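 Orthotopic U87MG-Luc nude mice received a single i.v. dose of Cy5-labelled siRNA (1 nmol/20 g). Brains taken from the imaging study were frozen at –80°C and sectioned. Sections were stained for CD31 (vessels) and with DAPI, then imaged by confocal microscopy (Cy5 ex 640 nm, em 680 nm). Normal brain served as comparison.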

[5] = test system: U87MG cells; assay: Cellular uptake by flow cytometry; type: cell-based, human
Procedure, shortened: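 U87MG cells were exposed to Cy5-labelled conjugate at 100, 200, 400 or 600 nM, or Cy5-labelled comparators at 600 nM, in Opti-MEM for 12 hr at 37°C. Cells were trypsinised, washed twice in PBS, resuspended, and Cy5 was read by flow cytometry. Receptor blocking used pre-treatment with excess unconjugated biRGD peptide.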

[6] = test system: U87MG cells; assay: Confocal fluorescence microscopy of intracellular distribution; type: cell-based, human; conditions: for intracellular distribution (Cy5, confocal): Opti-MEM
Procedure, shortened: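 U87MG cells were exposed to Cy5-labelled molecules at 600 nM in Opti-MEM for 12 hr at 37°C, with or without prior blocking using excess biRGD peptide. Cells were PBS-washed, fixed in 4% paraformaldehyde for 15 min at room temperature, stained with anti-TGN46 and an Alexa Fluor 488 secondary, then imaged by confocal microscopy.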

[7] = test system: orthotopic U87MG-Luc glioblastoma; assay: In vivo distribution assay; set-up: species or system nude mice
Procedure, shortened: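 Orthotopic U87MG-Luc nude mice received a single i.v. dose (1 nmol/20 g) of Cy5-labelled conjugate, conjugate plus Gelofusine (4 mg/20 g), unconjugated Cy5-siRNA, or monovalent comparator. Whole-body IVIS Cy5 imaging (ex 640 nm, em 680 nm) was done at 12, 24, 36 and 48 hr. At 24 hr some mice were sacrificed and their tumours and major organs imaged ex vivo.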

[8] = test system: HeLa cells; assay: Cellular uptake by flow cytometry; type: cell-based; conditions: HeLa (αvβ3-negative), 600 nM, Opti-MEM, 12 h, 37°C, Cy5 flow cytometry
[9] = test system: U87MG cells; assay: Transwell migration assay; type: cell-based, human; conditions: 100-600 nM, 48-hr treatment, Matrigel-coated 8-μm inserts, migration 24 hr
Procedure, shortened: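 U87MG cells were exposed to test conjugate (100–600 nM) or scrambled conjugate (600 nM) in serum-free Opti-MEM for 24 hr, then held 48 hr with 10% serum. Cells (5 × 10⁴ in serum-free DMEM) were placed on Matrigel-coated (2 mg/mL) 8-μm inserts, with 10% FBS DMEM below, and allowed to migrate 24 hr. Crystal-violet-stained cells were counted in five random fields.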

[10] = test system: PIK3CB protein; type: in vivo, human
[11] = Serum stability assay; type: in vitro ADME; conditions: 5 μL 20 μM mixed with 5 μL mouse serum, 37°C, 1.2% agarose gel
[12] = test system: PIK3CB mRNA; assay: In vivo silencing, PIK3CB mRNA in tumor by qRT-PCR; set-up: species or system human; conditions: versus saline and biRGD-siNC
[13] = test system: PIK3CB mRNA; assay: PIK3CB mRNA level by qRT-PCR in U87MG cells; type: cell-based, human; conditions: no transfection agent, 48 hr, normalized with GAPDH
[14] = test system: U87MG cells; assay: Cell apoptosis analysis, Annexin V-FITC/PI flow cytometry; type: cell-based, human; conditions: 72 hr post-treatment
Procedure, shortened: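 U87MG cells attached 24 hr, then exposed to the test conjugate (100, 200, 400 or 600 nM) or scrambled conjugate (600 nM) in serum-free Opti-MEM for 24 hr; untreated control. 10% serum was then added and cells held 72 hr. Apoptosis was measured by Annexin V-FITC/PI staining per kit and read on a flow cytometer as apoptosis rate.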

[15] = Hepatotoxicity, serum ALT; set-up: species or system nude mice; conditions: serum from in vivo anti-tumor assay
Procedure, shortened: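 Serum came from orthotopic U87MG-Luc nude mice in the anti-tumour study. Dosing was saline, scrambled conjugate 1 nmol/20 g, or test conjugate 0.5 or 1 nmol/20 g, given i.v. 12 times at 24-hr intervals. Serum was collected after sacrifice on day 12. ALT was measured on an automated chemistry analyser following the manufacturer's instructions.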

[16] = test system: kidneys; assay: Histopathological evaluation of kidneys; type: in vivo, nude mice; conditions: 1 nmol/20 g i.v., 12 times over a 24-hr interval, H&E
Procedure, shortened: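 Kidneys from orthotopic U87MG-Luc nude mice dosed i.v. 12 times at 24-hr intervals were used. Tissues were fixed at once in 4% paraformaldehyde, paraffin-embedded, cut into 5-μm sections and stained with H&E for histology.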

[17] = test system: orthotopic U87MG-Luc glioblastoma; assay: ki67 staining and TUNEL assay of tumor sections; type: in vivo, nude mice
Procedure, shortened: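 Tumours from the anti-tumour study were used (saline, scrambled 1 nmol/20 g, or test 0.5 or 1 nmol/20 g, i.v. 12 times at 24-hr intervals). They were fixed in 4% paraformaldehyde, paraffin-embedded and cut into 5-μm sections. Sections were stained by Ki67 immunohistochemistry and TUNEL kit. Results were expressed as Ki67-positive/total cells and apoptotic index (TUNEL-positive/total cells).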

[18] = Immunogenicity evaluation, serum cytokines by ELISA; type: in vivo, BALB/c mice; conditions: 5nmol/20 g single injection, serum at 6hr
Procedure, shortened: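 Immunocompetent BALB/c mice (4–6 weeks, ~20 g) got a single injection of saline or test conjugate (5 nmol/20 g), alone or mixed with Gelofusine (4 mg/20 g). Serum was collected at 6 hr, and IL-6, IFN-β and TNF-α were measured by ELISA kit.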

[19] = 0.5 nmol/20 g i.v. x12, versus saline and biRGD-siNC
[20] = 1 nmol/20 g i.v. x12, versus saline and biRGD-siNC

[cyclo(Arg-Gly-Asp-D-Phe-Lys)-Ahx]2-Glu-PEG-MAL (bicyclic or more) [biRGD-siNC, reference compound]
PIK3CB protein level, remaining amount ([1]; 600 nM): almost no effect
course of body weight [2]: rapid decrease in body weight
median survival time [2]: 23 days
tumor growth (luminescence intensity) versus saline [3]: no significant difference

[cyclo(Arg-Gly-Asp-D-Phe-Lys)-Ahx]2-Glu-PEG-MAL (bicyclic or more) [biRGD-siNC-Cy5]
Cy5 signal in sections of GBM-bearing brain tissues ([4]; CD31 staining): significantly higher
Cy5 signal in sections of normal brain tissues [4]: little
uptake after blocking integrin αvβ3 receptors ([5]; U87MG pre-treated with 1 μM unconjugated biRGD peptide, 37°C, 1 hr): inhibited
uptake relative to cRGD-siNC-Cy5 ([5]; U87MG, 600 nM, 12 hr, Cy5 flow cytometry): approximately twice
cellular uptake ([5]; U87MG, 100 to 600 nM, Opti-MEM, 12 hr, 37°C, Cy5 flow cytometry): enhanced cellular uptake that increased progressively
saturation of uptake ([5]; U87MG, tested range 100 to 600 nM): No evidence of saturation of uptake
intracellular distribution after pre-treating with excess biRGD peptide ([6]; U87MG blocked with biRGD (1 μM)): inhibited
intracellular distribution (Cy5, confocal) ([6]; U87MG, 600 nM): substantial uptake and wide distribution in the cell
subcellular localization versus trans-Golgi marker TGN46 ([6]; U87MG, 600 nM, anti-TGN46/Alexa Fluor 488): substantial overlap with TGN46 protein
time of peak Cy5 fluorescence intensity of orthotopic GBM ([7]; 1 nmol/20 g i.v. single dose, IVIS): 24 h
Cy5 fluorescence within the tumor and kidneys ([7]; 1 nmol/20 g i.v. single dose, IVIS at 12, 24, and 36 hr): high red Cy5 fluorescent expressions
presence in other main organs (heart, spleen, and lung), ex vivo ([7]; 1 nmol/20 g i.v., organs excised at 24 hr): not found
ex vivo targeting of GBM-bearing brain tissue ([7]; 1 nmol/20 g i.v., organs excised at 24 hr, ex vivo Cy5 imaging): specifically target the GBM-bearing brain tissue
cellular uptake [8]: no uptake

[cyclo(Arg-Gly-Asp-D-Phe-Lys)-Ahx]2-Glu-PEG-MAL (bicyclic or more) [biRGD-siPIK3CB]
U87MG cell invasion (transwell migration) [9]: significantly inhibit
PIK3CB protein level in tumor (immunohistochemistry) ([10]; 0.5 nmol/20 g i.v. x12): remarkably low
PIK3CB protein level in tumor (immunohistochemistry) ([10]; 1 nmol/20 g i.v. x12): remarkably low
PIK3CB protein level in tumor (western blot) ([10]; 1 nmol/20 g i.v. x12): significantly decreased
degradation in mouse serum at 96 hr ([11]; 96 hr): low degradation
PIK3CB mRNA expression in tumor ([12]; 0.5 nmol/20 g i.v. x12, qRT-PCR): obviously low expression
PIK3CB mRNA expression in tumor ([12]; 1 nmol/20 g i.v. x12, qRT-PCR): obviously low expression
PIK3CB mRNA level, remaining amount ([13]; 400 nM): about 60%
PIK3CB mRNA level, remaining amount ([13]; 600 nM): ~50%
PIK3CB protein level, remaining amount ([1]; 400 nM): about 70%
PIK3CB protein level, remaining amount ([1]; 600 nM): about 60%
apoptosis rate ([14]; 400 nM): 15.14%
apoptosis rate ([14]; 600 nM): 20.76%
ALT level in the serum versus saline ([15]; mixed with Gelofusine): no statistically meaningful difference
ALT level in the serum versus saline ([15]; Aeroset Chemistry Analyzer): no statistically meaningful difference
pathological sections of kidneys versus saline [16]: mild pathological changes in kidneys
apoptotic tumor cells (TUNEL) [17, 19]: obviously higher number
proliferative cells in tumors (ki67) [17, 19]: obviously decreased
apoptotic tumor cells (TUNEL) [17, 20]: obviously higher number
proliferative cells in tumors (ki67) [17, 20]: obviously decreased
number of apoptotic tumor cells, 1 nmol/20 g group relative to 0.5 nmol/20 g group ([17]; TUNEL): about twice
course of body weight [2]: steady
median survival time [2]: 26 days
tumor growth (luminescence intensity) versus saline and biRGD-siNC ([3]; 0.5 nmol/20 g i.v.): no significance
tumor growth (luminescence intensity) versus saline [3]: significant tumor growth inhibition
IFN-β level of the serum versus saline [18]: no significant difference
IL-6 level of the serum versus saline [18]: no significant difference
TNF-α level of the serum versus saline [18]: no significant difference

cyclo(Arg-Gly-Asp-D-Phe-Lys) (head to tail) [cRGD-siNC-Cy5, reference compound]
intracellular distribution (Cy5, confocal) ([6]; U87MG, 600 nM): substantial uptake and wide distribution in the cell

siPIK3CB: sense 5′-AC(mC)(mU)G(mU)GGAUACUCAU(mU)A(mA)dTdT-3′, antisense 5′-U(mU)AA(mU)GAGUAUCCA(mC)AG(mG)(mU)dTdT-3′
incubation time in mouse serum after which degraded ([11]; 0-96 hr): 48 h
